System in the first experiment: not listed separately
Kind of experiment: Effective concentration required for reversible loss of righting reflex in Xenopus laevis tadpoles. The class given is functional, Tadpole.
Conditions: not given
As usually defined, the EC50 is the concentration that produces a half-maximal response. `CCOC(=O)c1cn(-c2ccc(Cl)cc2Cl)c(-c2ccc(Cl)cc2)n1`: the EC50 was found to be 1200 nM. For the molecule `CCOC(=O)c1cncn1[C@H](C)c1ccccc1` [ETOMIDATE], the response was half-maximal at 2300 nM (EC50). In the case of `CC(C)c1cccc(C(C)C)c1O` [PROPOFOL], the EC50 is 1900 nM.

The next experiment has as its target GABA A receptor alpha-2/beta-2/gamma-2 (Homo sapiens) (UniProt P47870+P18507+P47869). Kind of experiment: Maximal efficacy for GABA-evoked chloride currents mediated by human Gamma-aminobutyric acid GABA-A receptor alpha2-beta2-gamma2L expressed in Xenopus oocytes. Type of experiment: cell-based. The conditions noted are these: Oocyte. Put shortly:
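Human α2β2γ2L cDNAs, 1.5 ng total in 30 nL at a 1:1:1 ratio, injected into the animal pole of oocytes. Oocytes held at 15 °C in supplemented modified Barth's solution, pH 7.5. Compounds were applied for 60 s together with GABA at EC10 (10% of the 10 mM GABA maximum), final DMSO ≤0.1%. Readout was % potentiation of Cl- current from concentration-response curves.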
Consider `CCOC(=O)c1cn(-c2ccc(Cl)cc2Cl)c(-c2ccc(OC)cc2)n1`, for which the Maximal efficacy came out at 362%. `CCOC(=O)c1cn(-c2ccc(Cl)c(Cl)c2)c(-c2ccc(Cl)cc2)n1`: the Maximal efficacy amounted to 521%. Same read-out and setting: the same measure for `COC(=O)c1cn(-c2ccc(Cl)cc2Cl)c(-c2ccc(Br)cc2)n1`: 258%; for `CCOC(=O)c1cn(-c2ccccc2)c(-c2ccc(OC)cc2)n1`: 369%; for `CCOC(=O)c1cn(-c2ccccc2)c(-c2ccc(C)cc2)n1`: 625%.

For the molecule `CCOC(=O)c1cn(-c2ccc(Cl)cc2)c(-c2ccc(Cl)cc2)n1`, the Maximal efficacy stood at 302%. On the same count and under the same terms, the same measure for `Cc1cn(-c2ccccc2)c(-c2ccccc2)n1`: -25%; for `CCCC(C)C1(CC)C(=O)NC(=O)NC1=O` (stereo unspecified) [PENTOBARBITAL]: 214%. Same read-out and setting: in the case of `CCCOC(=O)c1cn(-c2ccc(Cl)cc2Cl)c(-c2ccc(Br)cc2)n1` it was 537%; in that of `CCOC(=O)c1cn(-c2ccc(Cl)cc2Cl)c(-c2ccc(NC(C)=O)cc2)n1`, 209%; in that of `O=C(O)c1cn(-c2ccc(Cl)cc2Cl)c(-c2ccc(Cl)cc2)n1`, 256%. Turning to `CCOC(=O)c1cn(-c2ccccc2)c(-c2ccccc2)n1`, the Maximal efficacy stood at 638%. The same measure, in the same setting: the same measure for `CCOC(=O)c1cn(-c2ccc(F)cc2)c(-c2ccc(F)cc2)n1`: 569%.

For `CCOC(=O)c1cn(-c2ccc(Cl)cc2Cl)c(-c2ccc(I)cc2)n1`, the Maximal efficacy was 180%. As for `CN1CCN(C(=O)c2cn(-c3ccc(Cl)cc3Cl)c(-c3ccc(Cl)cc3)n2)CC1`, the Maximal efficacy worked out at 58.2%. For the molecule `CCOC(=O)c1cn(-c2ccc(Cl)cc2Cl)c(-c2ccc(Cl)cc2)n1`, the Maximal efficacy worked out at 390%. As for `CCOC(=O)c1cn(-c2cccc(Cl)c2)c(-c2ccccc2)n1`, the Maximal efficacy came out at 350%.

Turning to `CCOC(=O)c1cn(-c2ccc(Cl)cc2Cl)c(-c2ccc(Br)cc2)n1`, the Maximal efficacy amounted to 388%. Regarding `CCOC(=O)c1cncn1[C@H](C)c1ccccc1` [ETOMIDATE], the Maximal efficacy amounted to 501%. As for `CC(C)c1cccc(C(C)C)c1O` [PROPOFOL], the Maximal efficacy came out at 461%. Take `CCN(CC)C(=O)c1cn(-c2ccc(Cl)cc2Cl)c(-c2ccc(Cl)cc2)n1`: the Maximal efficacy worked out at 32.4%. For `c1ccc(-c2nccn2-c2ccccc2)cc1`, the Maximal efficacy was -5.3%.

For `CCOC(=O)c1cn(-c2ccc(Cl)cc2Cl)c(-c2ccc(C)cc2)n1`, the Maximal efficacy amounted to 568%. In the case of `O=C(OCCN1CCCCC1)c1cn(-c2ccc(Cl)cc2Cl)c(-c2ccc(Br)cc2)n1`, the Maximal efficacy was -14%. On to `CCOC(=O)c1cn(-c2ccc(Cl)cc2Cl)c(-c2ccc([N+](=O)[O-])cc2)n1`, for which the Maximal efficacy came out at 413%. The same measure, in the same setting: the same measure for `CCOC(=O)c1cn(-c2ccc(Cl)cc2Cl)c(-c2ccccc2)n1`: 508%. `CC(=O)[C@H]1CC[C@H]2[C@@H]3CC[C@H]4C[C@H](O)CC[C@]4(C)[C@H]3C(=O)C[C@]12C`: the Maximal efficacy came out at 322%. Turning to `CCOC(=O)c1cn(-c2ccccc2)c(-c2ccc(Cl)cc2)n1`, the Maximal efficacy was 458%.

Consider `CCOC(=O)c1cn(-c2ccc(Cl)cc2Cl)c(-c2ccc(N)cc2)n1`, for which the Maximal efficacy was found to be 406%.

For the next experiment, the target named is T1, GABA A receptor alpha-2/beta-2/gamma-2 (Homo sapiens, UniProt P18507+P47869+P47870).
T1 sequence (P47870 whole entry): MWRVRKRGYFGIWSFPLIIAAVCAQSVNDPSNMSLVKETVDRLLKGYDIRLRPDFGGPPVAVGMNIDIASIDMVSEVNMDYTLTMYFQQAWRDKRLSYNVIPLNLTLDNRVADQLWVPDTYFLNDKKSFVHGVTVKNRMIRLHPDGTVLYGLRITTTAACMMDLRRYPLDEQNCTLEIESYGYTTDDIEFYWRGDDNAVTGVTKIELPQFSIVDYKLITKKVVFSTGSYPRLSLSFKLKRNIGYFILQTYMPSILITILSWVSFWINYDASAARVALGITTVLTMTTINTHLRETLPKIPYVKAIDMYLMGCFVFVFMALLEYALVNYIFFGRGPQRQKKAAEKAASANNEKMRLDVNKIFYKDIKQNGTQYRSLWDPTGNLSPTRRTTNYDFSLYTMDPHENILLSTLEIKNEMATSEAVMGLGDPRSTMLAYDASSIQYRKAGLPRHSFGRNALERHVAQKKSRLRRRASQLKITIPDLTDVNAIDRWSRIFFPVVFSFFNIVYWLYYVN
T1 sequence (P18507 whole entry): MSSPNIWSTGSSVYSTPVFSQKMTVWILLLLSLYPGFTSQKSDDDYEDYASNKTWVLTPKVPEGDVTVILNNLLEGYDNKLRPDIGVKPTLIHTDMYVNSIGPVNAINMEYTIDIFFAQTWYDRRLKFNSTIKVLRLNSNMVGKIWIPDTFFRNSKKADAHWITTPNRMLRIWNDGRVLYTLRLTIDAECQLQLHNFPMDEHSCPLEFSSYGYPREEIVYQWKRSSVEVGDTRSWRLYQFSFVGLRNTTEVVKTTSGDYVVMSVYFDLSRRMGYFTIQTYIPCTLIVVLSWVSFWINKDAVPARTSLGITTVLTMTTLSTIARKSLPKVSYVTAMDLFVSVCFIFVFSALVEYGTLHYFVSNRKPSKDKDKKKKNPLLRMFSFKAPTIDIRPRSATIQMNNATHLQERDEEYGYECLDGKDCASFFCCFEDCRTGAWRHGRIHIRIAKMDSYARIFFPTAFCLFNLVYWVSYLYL
T1 sequence (P47869 whole entry): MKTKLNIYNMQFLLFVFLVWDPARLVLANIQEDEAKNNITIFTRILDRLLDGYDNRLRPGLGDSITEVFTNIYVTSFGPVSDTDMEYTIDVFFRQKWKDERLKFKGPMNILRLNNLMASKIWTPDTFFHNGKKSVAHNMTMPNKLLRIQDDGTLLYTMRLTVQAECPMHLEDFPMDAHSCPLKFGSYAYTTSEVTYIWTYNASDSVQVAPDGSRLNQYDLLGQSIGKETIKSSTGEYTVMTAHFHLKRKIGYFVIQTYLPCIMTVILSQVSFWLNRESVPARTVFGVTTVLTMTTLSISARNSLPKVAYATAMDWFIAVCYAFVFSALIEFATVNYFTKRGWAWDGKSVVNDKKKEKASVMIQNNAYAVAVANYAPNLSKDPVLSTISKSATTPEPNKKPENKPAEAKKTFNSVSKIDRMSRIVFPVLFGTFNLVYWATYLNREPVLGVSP
As to the kind of experiment: Effective concentration against GABA-evoked chloride currents mediated by human Gamma-aminobutyric acid GABA-A receptor alpha2-beta2-gamma2L expressed in Xenopus oocytes. Type of experiment: cell-based, Oocyte.
Conditions: not given
Put shortly: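 Human α2β2γ2L cDNAs, 1.5 ng total in 30 nL at a 1:1:1 ratio, injected into the animal pole of oocytes. Oocytes held at 15 °C in supplemented modified Barth's solution, pH 7.5. Readout was % potentiation of Cl- current from concentration-response curves.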
Molecule `CCOC(=O)c1cn(-c2ccc(Cl)cc2Cl)c(-c2ccc(OC)cc2)n1` gave an EC50 of 1900 nM.

The molecule `CCOC(=O)c1cn(-c2ccc(Cl)c(Cl)c2)c(-c2ccc(Cl)cc2)n1` registered an EC50 of 2300 nM.

The molecule `COC(=O)c1cn(-c2ccc(Cl)cc2Cl)c(-c2ccc(Br)cc2)n1` showed a concentration giving a half-maximal response (EC50) of 3400 nM. This EC50 and that of the molecule before are within 1.5-fold of each other. Still for that read-out and setting: in the case of `CCOC(=O)c1cn(-c2ccccc2)c(-c2ccc(OC)cc2)n1` it was 9100 nM; in that of `CCOC(=O)c1cn(-c2ccccc2)c(-c2ccc(C)cc2)n1`, 4100 nM; in that of `CCOC(=O)c1cn(-c2ccc(Cl)cc2)c(-c2ccc(Cl)cc2)n1`, 1500 nM. `CCCC(C)C1(CC)C(=O)NC(=O)NC1=O` (stereo unspecified) [PENTOBARBITAL] had an EC50 of 50000 nM. In turn, `CCCOC(=O)c1cn(-c2ccc(Cl)cc2Cl)c(-c2ccc(Br)cc2)n1` gave an EC50 of 1700 nM. Molecule `CCOC(=O)c1cn(-c2ccc(Cl)cc2Cl)c(-c2ccc(NC(C)=O)cc2)n1` yielded an EC50 of 19000 nM. Against the preceding molecule, the EC50 is about 11-fold higher.

Take `O=C(O)c1cn(-c2ccc(Cl)cc2Cl)c(-c2ccc(Cl)cc2)n1`: the EC50 worked out at 8700 nM. The molecule `CCOC(=O)c1cn(-c2ccccc2)c(-c2ccccc2)n1` registered an EC50 of 6400 nM.

`CCOC(=O)c1cn(-c2ccc(F)cc2)c(-c2ccc(F)cc2)n1` gave an EC50 of 3100 nM. `CCOC(=O)c1cn(-c2ccc(Cl)cc2Cl)c(-c2ccc(I)cc2)n1` showed an EC50 of 450 nM. Consider `CN1CCN(C(=O)c2cn(-c3ccc(Cl)cc3Cl)c(-c3ccc(Cl)cc3)n2)CC1`, for which the EC50 was determined as 1300 nM. Still for that read-out and setting: the same measure for `CCOC(=O)c1cn(-c2ccc(Cl)cc2Cl)c(-c2ccc(Cl)cc2)n1`: 600 nM; for `CCOC(=O)c1cn(-c2cccc(Cl)c2)c(-c2ccccc2)n1`: 3000 nM; for `CCOC(=O)c1cn(-c2ccc(Cl)cc2Cl)c(-c2ccc(Br)cc2)n1`: 190 nM. Same read-out and setting: the same measure for `CC(C)c1cccc(C(C)C)c1O` [PROPOFOL]: 11200 nM; for `CCN(CC)C(=O)c1cn(-c2ccc(Cl)cc2Cl)c(-c2ccc(Cl)cc2)n1`: 4400 nM; for `CCOC(=O)c1cn(-c2ccc(Cl)cc2Cl)c(-c2ccc(C)cc2)n1`: 1000 nM.

Turning to `CCOC(=O)c1cn(-c2ccc(Cl)cc2Cl)c(-c2ccc([N+](=O)[O-])cc2)n1`, the midpoint of the response, the EC50, lay at 2400 nM. This EC50 is about 2.4-fold higher than that of the molecule before. As to `CCOC(=O)c1cn(-c2ccc(Cl)cc2Cl)c(-c2ccccc2)n1`, the EC50 came to 1800 nM.

Take `CCOC(=O)c1cn(-c2ccccc2)c(-c2ccc(Cl)cc2)n1`: the EC50 is 4200 nM. Consider `CCOC(=O)c1cn(-c2ccc(Cl)cc2Cl)c(-c2ccc(N)cc2)n1`, for which the EC50 stood at 4300 nM.
